# Measured values from ChEMBL document CHEMBL1629517, “Molecular properties prediction, synthesis and antimicrobial activity of some newer oxadiazole derivatives” (2010).
# Experiments:
# Bacillus subtilis [1] = assay: Antibacterial activity against Bacillus subtilis ATCC 6633 at 100 ug/ml after 24 hrs by disc-diffusion method; assay type: functional; details: ATCC 6633, 24 h, read-out: IZ
# Pseudomonas aeruginosa [2] = assay: Antibacterial activity against Pseudomonas aeruginosa ATCC 27853 after 18 to 24 hrs; assay type: functional
# Bacillus subtilis [3] = assay: Antibacterial activity against Bacillus subtilis ATCC 6633 at 200 ug/ml after 24 hrs by disc-diffusion method; assay type: functional; details: ATCC 6633, 24 h, read-out: IZ
# Escherichia coli [4] = assay: Antibacterial activity against Escherichia coli ATCC 25922 at 200 ug/ml after 24 hrs by disc-diffusion method; assay type: functional; details: ATCC 25922, 24 h, read-out: IZ
# Aspergillus niger [5] = assay: Antifungal activity against Aspergillus niger after 48 hrs; assay type: functional
# Bacillus subtilis [6] = assay: Antibacterial activity against Bacillus subtilis ATCC 6633 after 18 to 24 hrs; assay type: functional
# Candida albicans [7] = assay: Antifungal activity against Candida albicans after 48 hrs; assay type: functional
# Aspergillus niger [8] = assay: Antifungal activity against Aspergillus niger at 200 ug/ml after 48 hrs by agar diffusion method; assay type: functional; details: read-out: IZ
# Method in brief: (§1)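 Agar well diffusion on Sabouraud agar (peptone 1 g, D-glucose 4 g, agar 2 g per 100 ml water, pH 5.7). Plates were lawned with a saline suspension of spores, excess was decanted, and plates were dried 1 h at 37 °C. Compounds in DMSO went into punched wells, and inhibition zones were measured against controls, with voriconazole as standard.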
# Staphylococcus aureus [9] = assay: Antibacterial activity against Staphylococcus aureus ATCC 25923 after 24 hrs by broth dilution technique; assay type: functional; details: ATCC 25923, 24 h
# Method in brief: (§2)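 MIC by broth dilution: nutrient broth containing logarithmic two-fold serial dilutions of compound was inoculated with about 5 × 10⁵ c.f.u. of actively dividing bacteria.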
# Pseudomonas aeruginosa [10] = assay: Antibacterial activity against Pseudomonas aeruginosa ATCC 27853 at 100 ug/ml after 24 hrs by disc-diffusion method; assay type: functional; details: ATCC 27853, 24 h, read-out: IZ
# Staphylococcus aureus [11] = assay: Antibacterial activity against Staphylococcus aureus ATCC 25923 at 200 ug/ml after 24 hrs by disc-diffusion method; assay type: functional; details: ATCC 25923, 24 h, read-out: IZ
# Staphylococcus aureus [12] = assay: Antibacterial activity against Staphylococcus aureus ATCC 25923 at 100 ug/ml after 24 hrs by disc-diffusion method; assay type: functional; details: ATCC 25923, 24 h, read-out: IZ
# Staphylococcus aureus [13] = assay: Antibacterial activity against Staphylococcus aureus ATCC 25923 after 18 to 24 hrs; assay type: functional
# Pseudomonas aeruginosa [14] = assay: Antibacterial activity against Pseudomonas aeruginosa ATCC 27853 at 200 ug/ml after 24 hrs by disc-diffusion method; assay type: functional; details: ATCC 27853, 24 h, read-out: IZ
# Escherichia coli [15] = assay: Antibacterial activity against Escherichia coli ATCC 25922 at 100 ug/ml after 24 hrs by disc-diffusion method; assay type: functional; details: ATCC 25922, 24 h, read-out: IZ
# Escherichia coli [16] = assay: Antibacterial activity against Escherichia coli ATCC 25922 after 18 to 24 hrs; assay type: functional
# Candida albicans [17] = assay: Antifungal activity against Candida albicans at 100 ug/ml after 48 hrs by agar diffusion method; assay type: functional; details: read-out: IZ; method in brief: as §1
# Bacillus subtilis [18] = assay: Antibacterial activity against Bacillus subtilis ATCC 6633 after 24 hrs by broth dilution technique; assay type: functional; details: ATCC 6633, 24 h; method in brief: as §2
# Aspergillus niger [19] = assay: Antifungal activity against Aspergillus niger at 100 ug/ml after 3 to 4 days by agar diffusion method; details: read-out: IZ
# Pseudomonas aeruginosa [20] = assay: Antibacterial activity against Pseudomonas aeruginosa ATCC 27853 after 24 hrs by broth dilution technique; assay type: functional; details: ATCC 27853, 24 h; method in brief: as §2
# Candida albicans [21] = assay: Antifungal activity against Candida albicans at 200 ug/ml after 48 hrs by agar diffusion method; assay type: functional; details: read-out: IZ; method in brief: as §1
# Escherichia coli [22] = assay: Antibacterial activity against Escherichia coli ATCC 25922 after 24 hrs by broth dilution technique; assay type: functional; details: ATCC 25922, 24 h; method in brief: as §2
MIC (Aspergillus niger [5]),MIC (Candida albicans [7]),MIC (Staphylococcus aureus [9]),MIC (Bacillus subtilis [18]),SMILES,zone of inhibition at 100 µg/mL (Bacillus subtilis [1]),MBC (Pseudomonas aeruginosa [2]),zone of inhibition at 200 µg/mL (Bacillus subtilis [3]),zone of inhibition at 200 µg/mL (Escherichia coli [4]),MFC (Aspergillus niger [5]),MBC (Bacillus subtilis [6]),MFC (Candida albicans [7]),zone of inhibition at 200 µg/mL (Aspergillus niger [8]),zone of inhibition at 100 µg/mL (Pseudomonas aeruginosa [10]),zone of inhibition at 200 µg/mL (Staphylococcus aureus [11]),zone of inhibition at 100 µg/mL (Staphylococcus aureus [12]),MBC (Staphylococcus aureus [13]),zone of inhibition at 200 µg/mL (Pseudomonas aeruginosa [14]),zone of inhibition at 100 µg/mL (Escherichia coli [15]),MBC (Escherichia coli [16]),zone of inhibition at 100 µg/mL (Candida albicans [17]),also measured
6 µg/mL,12.5 µg/mL,6 µg/mL,12.5 µg/mL,COc1cc(/C=C/C(=O)c2ccccc2)ccc1OCc1nnc(COc2ccccc2)o1,12 mm,25 µg/mL,14 mm,20 mm,12.5 µg/mL,25 µg/mL,25 µg/mL,25 mm,23 mm,17 mm,15 mm,12.5 µg/mL,24 mm,18 mm,12.5 µg/mL,16 mm,zone of inhibition at 100 µg/mL (Aspergillus niger [19]): 22 mm; MIC (Pseudomonas aeruginosa [20]): 12.5 µg/mL; zone of inhibition at 200 µg/mL (Candida albicans [21]): 18 mm; MIC (Escherichia coli [22]): 12.5 µg/mL
12.5 µg/mL,6 µg/mL,12.5 µg/mL,6 µg/mL,COc1ccc(C(=O)/C=C/c2ccc(OCc3nnc(-c4ccccc4)o3)c(OC)c2)cc1,12 mm,50 µg/mL,14 mm,21 mm,25 µg/mL,12.5 µg/mL,25 µg/mL,24 mm,25 mm,18 mm,16 mm,25 µg/mL,26 mm,19 mm,25 µg/mL,15 mm,zone of inhibition at 100 µg/mL (Aspergillus niger [19]): 23 mm; MIC (Pseudomonas aeruginosa [20]): 12.5 µg/mL; zone of inhibition at 200 µg/mL (Candida albicans [21]): 17 mm; MIC (Escherichia coli [22]): 12.5 µg/mL
12.5 µg/mL,12.5 µg/mL,12.5 µg/mL,12.5 µg/mL,COc1ccc(C(=O)/C=C/c2ccc(OCc3nnc(-c4ccc(C)cc4)o3)c(OC)c2)cc1,12 mm,25 µg/mL,14 mm,21 mm,25 µg/mL,25 µg/mL,25 µg/mL,23 mm,23 mm,17 mm,15 mm,25 µg/mL,24 mm,19 mm,25 µg/mL,16 mm,zone of inhibition at 100 µg/mL (Aspergillus niger [19]): 20 mm; MIC (Pseudomonas aeruginosa [20]): 12.5 µg/mL; zone of inhibition at 200 µg/mL (Candida albicans [21]): 18 mm; MIC (Escherichia coli [22]): 6 µg/mL
6 µg/mL,6 µg/mL,6 µg/mL,6 µg/mL,COc1ccc(C(=O)/C=C/c2ccc(OCc3nnc(-c4ccccc4O)o3)c(OC)c2)cc1,18 mm,25 µg/mL,20 mm,26 mm,12.5 µg/mL,12.5 µg/mL,12.5 µg/mL,26 mm,30 mm,23 mm,21 mm,6 µg/mL,32 mm,25 mm,12.5 µg/mL,19 mm,zone of inhibition at 100 µg/mL (Aspergillus niger [19]): 25 mm; MIC (Pseudomonas aeruginosa [20]): 12.5 µg/mL; zone of inhibition at 200 µg/mL (Candida albicans [21]): 21 mm; MIC (Escherichia coli [22]): 6 µg/mL
6 µg/mL,12.5 µg/mL,12.5 µg/mL,12.5 µg/mL,COc1ccc(C(=O)/C=C/c2ccc(OCc3nnc(COc4ccccc4)o3)c(OC)c2)cc1,13 mm,12.5 µg/mL,16 mm,22 mm,12.5 µg/mL,12.5 µg/mL,25 µg/mL,19 mm,26 mm,19 mm,17 mm,25 µg/mL,28 mm,21 mm,12.5 µg/mL,11 mm,zone of inhibition at 100 µg/mL (Aspergillus niger [19]): 16 mm; MIC (Pseudomonas aeruginosa [20]): 25 µg/mL; zone of inhibition at 200 µg/mL (Candida albicans [21]): 14 mm; MIC (Escherichia coli [22]): 25 µg/mL
25 µg/mL,12.5 µg/mL,25 µg/mL,12.5 µg/mL,COc1cc(/C=C/C(=O)c2ccc(O)cc2)ccc1OCc1nnc(-c2ccccc2)o1,13 mm,50 µg/mL,15 mm,23 mm,50 µg/mL,25 µg/mL,25 µg/mL,24 mm,25 mm,18 mm,17 mm,50 µg/mL,27 mm,21 mm,50 µg/mL,16 mm,zone of inhibition at 100 µg/mL (Aspergillus niger [19]): 22 mm; MIC (Pseudomonas aeruginosa [20]): 25 µg/mL; zone of inhibition at 200 µg/mL (Candida albicans [21]): 18 mm; MIC (Escherichia coli [22]): 12.5 µg/mL
6 µg/mL,6 µg/mL,6 µg/mL,6 µg/mL,COc1cc(/C=C/C(=O)c2ccc(O)cc2)ccc1OCc1nnc(-c2ccccc2O)o1,16 mm,12.5 µg/mL,18 mm,24 mm,12.5 µg/mL,12.5 µg/mL,12.5 µg/mL,29 mm,27 mm,20 mm,19 mm,12.5 µg/mL,28 mm,23 mm,25 µg/mL,21 mm,zone of inhibition at 100 µg/mL (Aspergillus niger [19]): 27 mm; MIC (Pseudomonas aeruginosa [20]): 6 µg/mL; zone of inhibition at 200 µg/mL (Candida albicans [21]): 24 mm; MIC (Escherichia coli [22]): 12.5 µg/mL
6 µg/mL,12.5 µg/mL,6 µg/mL,12.5 µg/mL,COc1cc(/C=C/C(=O)c2ccc(O)cc2)ccc1OCc1nnc(COc2ccccc2)o1,14 mm,25 µg/mL,16 mm,22 mm,12.5 µg/mL,25 µg/mL,25 µg/mL,24 mm,25 mm,18 mm,17 mm,12.5 µg/mL,27 mm,20 mm,12.5 µg/mL,17 mm,zone of inhibition at 100 µg/mL (Aspergillus niger [19]): 22 mm; MIC (Pseudomonas aeruginosa [20]): 12.5 µg/mL; zone of inhibition at 200 µg/mL (Candida albicans [21]): 19 mm; MIC (Escherichia coli [22]): 6 µg/mL
